Measured values from ChEMBL document CHEMBL4028913, “Discovery of Novel Potent VEGFR-2 Inhibitors Exerting Significant Antiproliferative Activity against Cancer Cell Lines” (J Med Chem, 2018).
Calls of active or inactive are those of the source. No cut-off for these calls is given here.

Legend:
SK-MEL-2 = assay: Cytotoxicity against human SK-MEL-2 cells after 48 hrs by SRB assay; format: functional; details: SK-MEL-2, 48 h
Outline: (§1)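 NCI-60 panel; cells grown in RPMI 1640 with 5% FBS and 2 mM L-glutamine, plated at 5000–40 000 cells/well by doubling time, preincubated 24 h (37 °C, 5% CO2). Drug added at five concentrations, 1-log steps from 10−4 to 10−8 M, for 48 h. Fixed with TCA, stained with 0.4% SRB, absorbance read at 515 nm. Percent growth computed against time-zero and untreated controls; GI50, TGI and LC50 derived.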

NCI/ADR-RES = assay: Potency index, ratio of sorafenib GI50 to test compound GI50 for human NCI-ADR-RES cells; format: functional
Outline: (§2)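 GI50 is the concentration giving 50% reduction in net protein increase relative to control. Potency index is the reference-drug GI50 divided by the test-compound GI50.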

SN12C = assay: Cytotoxicity against human SN12C cells after 48 hrs by SRB assay; format: functional; outline: as §1
[1] = Potency index, ratio of test compound LC50 to sunitinib LC50 for human renal cancer cells; format: functional, Renal cancer cell
HL-60(TB) = assay: Cytotoxicity against human HL-60(TB) cells after 48 hrs by SRB assay; format: functional; details: HL-60, 48 h
Outline: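 NCI-60 panel screen. Cells grown in RPMI 1640 with 5% FBS and 2 mM L-glutamine, plated at 5000–40 000 cells/well by doubling time, and preincubated 24 h at 37 °C in 5% CO2; Tz plates fixed at drug addition. Five concentrations, 1-log steps from 10−4 to 10−8 M, for 48 h. Suspension cells fixed with TCA (16% final), stained with 0.4% SRB, read at 515 nm. GI50, TGI and LC50 from percent-growth formulas.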

[2] = molecular target: T1, Vascular endothelial growth factor receptor 2 (Homo sapiens, UniProt P35968); details: at 0.5 µM
T1 sequence (P35968 whole entry): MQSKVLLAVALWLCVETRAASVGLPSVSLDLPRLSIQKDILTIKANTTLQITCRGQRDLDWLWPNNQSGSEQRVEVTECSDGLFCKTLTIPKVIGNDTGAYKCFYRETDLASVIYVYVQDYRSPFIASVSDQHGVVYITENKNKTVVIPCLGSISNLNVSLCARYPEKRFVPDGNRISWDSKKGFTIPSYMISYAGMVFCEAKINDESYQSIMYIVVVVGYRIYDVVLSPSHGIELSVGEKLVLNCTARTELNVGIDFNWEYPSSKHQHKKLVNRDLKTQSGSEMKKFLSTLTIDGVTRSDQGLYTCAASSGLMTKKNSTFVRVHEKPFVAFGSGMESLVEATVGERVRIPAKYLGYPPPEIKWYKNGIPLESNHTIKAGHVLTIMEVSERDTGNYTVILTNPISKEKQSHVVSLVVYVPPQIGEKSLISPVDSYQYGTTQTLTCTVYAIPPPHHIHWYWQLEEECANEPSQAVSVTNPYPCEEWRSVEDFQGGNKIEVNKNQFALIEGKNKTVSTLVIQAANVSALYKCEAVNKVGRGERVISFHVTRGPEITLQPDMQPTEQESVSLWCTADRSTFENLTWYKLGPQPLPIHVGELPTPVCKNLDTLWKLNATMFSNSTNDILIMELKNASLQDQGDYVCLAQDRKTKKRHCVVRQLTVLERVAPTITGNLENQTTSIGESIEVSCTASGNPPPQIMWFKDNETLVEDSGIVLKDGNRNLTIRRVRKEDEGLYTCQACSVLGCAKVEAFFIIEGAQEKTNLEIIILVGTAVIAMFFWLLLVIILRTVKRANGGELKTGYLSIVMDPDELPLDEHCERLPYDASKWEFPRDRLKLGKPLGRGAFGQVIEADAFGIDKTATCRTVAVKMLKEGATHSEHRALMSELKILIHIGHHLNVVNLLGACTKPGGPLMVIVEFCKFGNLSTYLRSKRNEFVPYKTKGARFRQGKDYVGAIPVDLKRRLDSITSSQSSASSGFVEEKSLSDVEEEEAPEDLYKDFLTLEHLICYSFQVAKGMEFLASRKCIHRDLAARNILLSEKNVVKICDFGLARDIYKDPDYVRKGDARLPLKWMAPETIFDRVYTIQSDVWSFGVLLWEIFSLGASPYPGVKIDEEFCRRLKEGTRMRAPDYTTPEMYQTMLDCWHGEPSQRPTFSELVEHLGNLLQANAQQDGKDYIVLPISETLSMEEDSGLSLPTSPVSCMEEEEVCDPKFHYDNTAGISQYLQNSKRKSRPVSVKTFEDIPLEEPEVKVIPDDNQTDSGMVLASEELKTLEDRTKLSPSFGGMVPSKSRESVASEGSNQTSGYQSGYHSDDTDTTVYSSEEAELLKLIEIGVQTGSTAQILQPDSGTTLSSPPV

[3] = molecular target: T1, Vascular endothelial growth factor receptor 2
EKVX = assay: Cytotoxicity against human EKVX cells after 48 hrs by SRB assay; format: functional; outline: as §1
MDA-MB-435 [4] = assay: Growth inhibition of human MDA-MB-435 cells at 10 uM after 72 hrs by CellTiter-Glo assay relative to control; format: functional; details: MDA-MB-435, 72 h, read-out: GI
Outline: (§3)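 Cells in exponential phase seeded at 2000–4000 cells/well, then exposed 72 h at 37 °C, 5% CO2 with 0.1% final DMSO. Single-point screen at 10 μM final. […] Read-out was CellTiter-Glo luminescence.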

[5] = molecular target: T1, Vascular endothelial growth factor receptor 2; details: at 10 µM
K562 = assay: Cytotoxicity against human K562 cells after 48 hrs by SRB assay; format: functional; details: K562, 48 h; outline: as §1
[6] = molecular target: Ephrin type-A receptor 4 (Homo sapiens) (UniProt P54764); assay: Inhibition of human EPHA4 at 0.5 uM relative to control
Sequence of Ephrin type-A receptor 4 (Homo sapiens) (P54764 whole entry): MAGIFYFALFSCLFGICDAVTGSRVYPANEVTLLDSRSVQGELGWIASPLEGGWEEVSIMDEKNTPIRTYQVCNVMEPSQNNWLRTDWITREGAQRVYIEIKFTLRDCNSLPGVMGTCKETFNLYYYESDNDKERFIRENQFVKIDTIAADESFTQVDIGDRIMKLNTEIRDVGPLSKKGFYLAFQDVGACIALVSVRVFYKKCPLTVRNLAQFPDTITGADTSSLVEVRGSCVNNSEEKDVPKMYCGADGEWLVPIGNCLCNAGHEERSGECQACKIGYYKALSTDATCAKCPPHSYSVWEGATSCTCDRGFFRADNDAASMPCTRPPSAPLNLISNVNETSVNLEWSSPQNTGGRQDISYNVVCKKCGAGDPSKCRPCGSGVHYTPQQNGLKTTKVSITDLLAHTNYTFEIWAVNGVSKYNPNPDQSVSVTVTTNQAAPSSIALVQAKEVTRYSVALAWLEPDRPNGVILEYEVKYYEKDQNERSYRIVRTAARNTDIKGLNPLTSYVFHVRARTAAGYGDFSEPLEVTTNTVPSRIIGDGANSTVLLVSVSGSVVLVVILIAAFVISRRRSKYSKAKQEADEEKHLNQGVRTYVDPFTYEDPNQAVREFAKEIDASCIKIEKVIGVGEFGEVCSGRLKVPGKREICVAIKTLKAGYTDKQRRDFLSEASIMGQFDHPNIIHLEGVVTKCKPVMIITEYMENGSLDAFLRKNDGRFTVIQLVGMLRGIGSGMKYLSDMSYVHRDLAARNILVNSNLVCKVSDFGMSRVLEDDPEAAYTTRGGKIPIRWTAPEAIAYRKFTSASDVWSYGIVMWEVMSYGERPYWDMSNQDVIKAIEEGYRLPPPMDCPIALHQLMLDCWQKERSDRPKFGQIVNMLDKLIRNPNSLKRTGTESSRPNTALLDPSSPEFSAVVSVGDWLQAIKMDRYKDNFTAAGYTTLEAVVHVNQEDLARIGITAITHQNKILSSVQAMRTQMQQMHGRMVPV

[7] = Potency index, ratio of sorafenib GI50 to test compound GI50 for human CNS cancer cells; format: functional, CNS cancer cell; outline: as §2
[8] = Potency index, ratio of sorafenib GI50 to test compound GI50 for human non-small cell lung cancer cells; format: functional; outline: as §2
OVCAR-3 = assay: Cytotoxicity against human OVCAR3 cells after 48 hrs by SRB assay; format: functional; details: OVCAR-3, 48 h; outline: as §1
HCT-15 = assay: Cytotoxicity against human HCT15 cells after 48 hrs by SRB assay; format: functional; details: HCT-15, 48 h; outline: as §1
T47D = assay: Cytotoxicity against human T47D cells after 48 hrs by SRB assay; format: functional
Outline: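 NCI-60 panel, five doses at 1-log steps from 10−4 to 10−8 M. Cells grown in RPMI 1640 with 5% FBS and 2 mM L-glutamine, seeded at 5000–40 000 cells/well and preincubated 24 h. Tz plates were TCA-fixed at drug addition. Drug exposure 48 h at 37 °C, then TCA fixation, 0.4% SRB stain and absorbance at 515 nm. GI50 taken from percent growth relative to Tz and control.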

[9] = Potency index, ratio of sorafenib TGI to test compound TGI for human renal cancer cells; format: functional, Renal cancer cell
[10] = Potency index, ratio of sorafenib GI50 to test compound GI50 for human colon cancer cells; format: functional, Colon cancer cell; outline: as §2
RXF 393 = assay: Cytotoxicity against human RXF393 cells after 48 hrs by SRB assay; format: functional; details: RXF 393, 48 h; outline: as §1
[11] = Potency index, ratio of sorafenib GI50 to test compound GI50 for human prostate cancer cells; format: functional, Prostate cancer cell; outline: as §2
[12] = Potency index, ratio of test compound LC50 to sorafenib LC50 for human renal cancer cells; format: functional, Renal cancer cell
[13] = Potency index, ratio of sunitinib GI50 to test compound GI50 for human prostate cancer cells; format: functional, Prostate cancer cell
[14] = Potency index, ratio of sunitinib GI50 to test compound GI50 for human breast cancer cells; format: functional, Breast cancer cell; outline: as §2
MDA-MB-435 [15] = assay: Cytotoxicity against human MDA-MB-435 cells after 48 hrs by SRB assay; format: functional; details: MDA-MB-435, 48 h; outline: as §1
HUVEC = assay: Growth inhibition of HUVEC at 10 uM after 72 hrs by CellTiter-Glo assay relative to control; format: functional; details: Homo sapiens, read-out: GI; outline: as §3
SF-539 = assay: Cytotoxicity against human SF539 cells after 48 hrs by SRB assay; format: functional; details: SF-539, 48 h; outline: as §1
[16] = Potency index, ratio of sunitinib GI50 to test compound GI50 for human renal cancer cells; format: functional, Renal cancer cell
NCI-H23 = assay: Cytotoxicity against human NCI-H23 cells after 48 hrs by SRB assay; format: functional; details: NCI-H23, 48 h; outline: as §1
[17] = molecular target: Ephrin type-A receptor 5 (Homo sapiens) (UniProt P54756); assay: Inhibition of human EPHA5 at 0.5 uM relative to control
Sequence of Ephrin type-A receptor 5 (Homo sapiens) (P54756 whole entry): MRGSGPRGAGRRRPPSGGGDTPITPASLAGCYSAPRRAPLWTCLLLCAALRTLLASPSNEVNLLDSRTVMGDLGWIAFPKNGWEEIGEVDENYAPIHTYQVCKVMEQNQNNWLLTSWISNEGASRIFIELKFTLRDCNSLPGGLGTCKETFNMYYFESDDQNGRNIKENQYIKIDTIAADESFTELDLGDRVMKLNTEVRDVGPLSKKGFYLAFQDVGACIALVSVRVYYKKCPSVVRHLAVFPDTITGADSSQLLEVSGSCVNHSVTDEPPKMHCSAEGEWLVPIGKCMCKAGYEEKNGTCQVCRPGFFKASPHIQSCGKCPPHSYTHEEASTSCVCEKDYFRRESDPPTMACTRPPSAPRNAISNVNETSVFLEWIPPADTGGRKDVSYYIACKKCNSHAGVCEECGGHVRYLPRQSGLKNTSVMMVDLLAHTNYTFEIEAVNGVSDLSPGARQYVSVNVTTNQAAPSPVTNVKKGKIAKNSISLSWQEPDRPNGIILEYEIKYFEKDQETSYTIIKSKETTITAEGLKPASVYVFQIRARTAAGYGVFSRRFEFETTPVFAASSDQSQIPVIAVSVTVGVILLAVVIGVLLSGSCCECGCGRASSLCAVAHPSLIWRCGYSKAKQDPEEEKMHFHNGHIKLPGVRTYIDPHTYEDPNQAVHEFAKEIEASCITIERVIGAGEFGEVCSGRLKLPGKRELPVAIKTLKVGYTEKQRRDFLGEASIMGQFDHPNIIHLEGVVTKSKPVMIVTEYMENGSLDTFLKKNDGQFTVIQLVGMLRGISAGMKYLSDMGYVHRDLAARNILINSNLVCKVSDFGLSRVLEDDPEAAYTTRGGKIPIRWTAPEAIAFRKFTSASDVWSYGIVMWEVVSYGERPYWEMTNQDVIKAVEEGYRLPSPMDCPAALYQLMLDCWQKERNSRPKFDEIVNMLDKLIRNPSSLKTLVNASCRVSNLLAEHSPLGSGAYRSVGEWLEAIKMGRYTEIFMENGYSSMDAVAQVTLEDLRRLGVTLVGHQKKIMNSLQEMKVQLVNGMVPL

[18] = Potency index, ratio of test compound LC50 to sunitinib LC50 for human prostate cancer cells; format: functional, Prostate cancer cell
A549 = assay: Cytotoxicity against human A549 cells after 48 hrs by SRB assay; format: functional; details: A549, 48 h; outline: as §1
[19] = read-out: LC50 (the source's name)

Which results are given for `COc1cc2ncnc(Oc3ccc(NC(=O)Nc4ccc(CN5CCOCC5)c(C(F)(F)F)c4)c4ccccc34)c2cc1OC`?
GI50 (SK-MEL-2): 1.48 µM; TGI (SK-MEL-2): 13.8 µM; CC50 (SK-MEL-2; [19]): > 100 µM; RatioGI50 (NCI/ADR-RES): 3.3; GI50 (SN12C): 0.29 µM; TGI (SN12C): 1.86 µM; CC50 (SN12C; [19]): 13.2 µM; RatioLC50 [1]: 1.3; GI50 (HL-60(TB)): 0.38 µM; TGI (HL-60(TB)): 2.14 µM; CC50 (HL-60(TB); [19]): > 100 µM; inhibition [2]: Active; IC50 [3]: 0.0334 µM; GI50 (EKVX): 0.45 µM; TGI (EKVX): 6.46 µM; CC50 (EKVX; [19]): 67.6 µM; inhibition of growth at 10 µM (MDA-MB-435 [4]): 98.4%; inhibition [5]: 97.8%; GI50 (K562): < 0.01 µM; TGI (K562): 1.12 µM; CC50 (K562; [19]): 95.5 µM; inhibition [6]: Active; RatioGI50 [7]: 1.6 - 2.9; RatioGI50 [8]: 3.9 - 9.5; GI50 (OVCAR-3): 1 µM; TGI (OVCAR-3): 9.55 µM; CC50 (OVCAR-3; [19]): 42.7 µM; GI50 (HCT-15): 1 µM; TGI (HCT-15): 5.13 µM; CC50 (HCT-15; [19]): 28.2 µM; GI50 (T47D): 0.25 µM; TGI (T47D): 4.27 µM; CC50 (T47D; [19]): > 100 µM; Ratio [9]: 3.2; RatioGI50 [10]: 1.6 - 2.9; GI50 (RXF 393): 1.05 µM; TGI (RXF 393): 7.08 µM; CC50 (RXF 393; [19]): 29.5 µM; RatioGI50 [11]: 1.6; RatioLC50 [12]: 2; RatioGI50 [13]: 1.5; RatioGI50 [14]: 5 - 7.7; GI50 (MDA-MB-435 [15]): 0.37 µM; TGI (MDA-MB-435 [15]): 3.39 µM; CC50 (MDA-MB-435 [15]; [19]): 33.9 µM; inhibition of growth at 10 µM (HUVEC): 97.1%; GI50 (SF-539): 1.58 µM; TGI (SF-539): 19.5 µM; CC50 (SF-539; [19]): 52.5 µM; RatioGI50 [16]: 6.8; GI50 (NCI-H23): 0.62 µM; TGI (NCI-H23): 3.98 µM; CC50 (NCI-H23; [19]): > 100 µM; inhibition [17]: Active; RatioLC50 [18]: 1.7; GI50 (A549): 0.55 µM; TGI (A549): 10.7 µM; CC50 (A549; [19]): 81.3 µM
